# Laboratory results: ChEMBL document CHEMBL1135439, “Imidazo[2,1-i]purin-5-ones and related tricyclic water-soluble purine derivatives: potent A(2A)- and A(3)-adenosine receptor antagonists” (J Med Chem, 2002)
# Target: T1, Adenosine receptor A1 (Rattus norvegicus, UniProt P25099)
# T1 sequence (P25099 whole entry): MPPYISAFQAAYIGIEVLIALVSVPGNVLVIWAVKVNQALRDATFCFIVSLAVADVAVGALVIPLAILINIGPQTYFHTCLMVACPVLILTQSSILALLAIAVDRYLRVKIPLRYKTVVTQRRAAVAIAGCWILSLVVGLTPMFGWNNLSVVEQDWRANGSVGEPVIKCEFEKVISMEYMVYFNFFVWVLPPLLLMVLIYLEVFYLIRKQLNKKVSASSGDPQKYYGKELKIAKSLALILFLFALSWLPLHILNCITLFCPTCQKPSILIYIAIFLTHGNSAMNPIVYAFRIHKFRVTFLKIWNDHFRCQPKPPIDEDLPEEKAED
# Assay type: cell membranes, Brain
# Conditions: not given
row,Ki,Compound
1,0.115 µM,CC[C@H]1CN2C(=O)N(C)c3[nH]c(-c4ccccc4)nc3C2=N1
2,65.5 µM,Cn1cnc2c1C1=NCCN1C(=O)N2
3,59 µM,CC1CN=C2c3c(ncn3C)N(C)C(=O)N21 (stereo not drawn)
4,17.5 µM,CC[C@@H]1CN2C(=O)N(C)c3nc(-c4ccccc4)n(C)c3C2=N1
5,0.44 µM,CC[C@@H]1CN2C(=O)N(C)c3nc(-c4ccccc4)[nH]c3C2=N1
6,0.265 µM,CCC1CN2C(=O)N(C)c3[nH]c(-c4ccccc4)nc3C2=N1 (stereo not drawn)

# Target: T2, Adenosine receptor A2b (Mus musculus) (UniProt Q60614)
# T2 sequence (whole entry): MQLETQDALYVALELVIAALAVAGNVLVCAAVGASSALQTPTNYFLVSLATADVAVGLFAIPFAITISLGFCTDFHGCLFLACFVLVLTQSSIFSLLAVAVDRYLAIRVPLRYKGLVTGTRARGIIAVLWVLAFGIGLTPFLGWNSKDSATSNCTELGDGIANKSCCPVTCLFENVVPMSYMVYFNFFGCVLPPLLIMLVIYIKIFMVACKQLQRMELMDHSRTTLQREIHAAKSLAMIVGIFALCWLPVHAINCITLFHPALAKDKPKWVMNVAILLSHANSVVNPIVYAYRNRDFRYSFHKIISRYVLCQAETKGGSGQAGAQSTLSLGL
# Experiment: Inhibition against A2B-Adenosine Receptor in mouse NIH 3T3 fibroblast cell membranes
# Assay type: cell-based
# Conditions: not given
# Summary of the method: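 Functional adenylate cyclase assay in NIH 3T3 fibroblast cell membranes: test compounds antagonize NECA-induced stimulation of AC (cAMP accumulation). K_B is calculated with the Schild equation from the ratio of NECA EC50 values with and without antagonist.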
row,Compound,Kb
1,Cn1c(=O)c2[nH]cnc2n(C)c1=O.O [THEOPHYLLINE],16 µM
2,CCCn1c(=O)[nH]c(=O)c2nc[nH]c21,18 µM

# Target: T2, Adenosine receptor A2b (Mus musculus)
# Experiment: Inhibition against A2B-Adenosine Receptor in mouse NIH 3T3 fibroblast cell membranes (functional antagonist activity)
# Assay type: cell-based
# Conditions: not given
# Summary of the method: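 Adenylate cyclase assay measuring antagonism of NECA-stimulated AC in rat PC12 membranes (A2A) or NIH 3T3 fibroblast membranes (A2B). KB was obtained from the Schild equation, using the ratio of NECA EC50 values with and without antagonist.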
row,Kb,Compound
1,5.2 µM,Cn1c(=O)[nH]c2nc(-c3ccccc3)n(C)c2c1=O
2,25 µM,Cn1c(=O)c2c(ncn2C)n(C)c1=O
3,7.6 µM,CC[C@H]1CN2C(=O)N(C)c3[nH]c(-c4ccccc4)nc3C2=N1
4,2.1 µM,CC[C@@H]1CN2C(=O)N(C)c3nc(-c4ccccc4)[nH]c3C2=N1

# Target: T3, Adenosine receptor A1 (Rattus norvegicus) (UniProt P25099)
# T3 sequence (whole entry): T1 sequence (P25099 whole entry)
# Experiment: Percent displacement of [3H]CHA from Adenosine A1 receptor of rat brain cortical membrane at 10 uM
# Conditions: not given
# Summary of the method: (§1)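 Single-concentration inhibition of [3H]CHA binding to rat cerebral cortical membrane A1 receptors, reported as percent displacement at the stated test concentration. Nonspecific binding was determined with 10 μM 2-chloroadenosine.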
row,Displacement,Compound
1,10%,C[C@H]1CN2C(=O)N(C)c3ncn(C)c3C2=N1

# Target: Adenosine receptor A2a (Rattus norvegicus) (UniProt P30543)
# Sequence (P30543 whole entry): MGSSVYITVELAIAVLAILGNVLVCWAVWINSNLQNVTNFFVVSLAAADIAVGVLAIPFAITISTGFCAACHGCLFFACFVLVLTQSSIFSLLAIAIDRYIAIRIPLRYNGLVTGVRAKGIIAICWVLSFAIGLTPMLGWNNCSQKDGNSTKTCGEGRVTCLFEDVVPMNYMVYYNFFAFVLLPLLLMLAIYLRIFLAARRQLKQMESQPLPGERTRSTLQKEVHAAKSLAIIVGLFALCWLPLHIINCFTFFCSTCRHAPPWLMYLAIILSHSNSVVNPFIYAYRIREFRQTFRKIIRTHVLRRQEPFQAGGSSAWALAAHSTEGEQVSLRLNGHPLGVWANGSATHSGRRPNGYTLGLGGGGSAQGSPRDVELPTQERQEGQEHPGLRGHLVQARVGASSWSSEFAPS
# Experiment: Binding affinity against Adenosine A2A receptor by displacement of [3H]CGS-21680 radioligand in rat brain striatal membrane at 30 uM
# Assay type: cell membranes
# Conditions: not given
# Summary of the method: (§2)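 Single-concentration inhibition of [3H]CGS21680 binding to rat striatal membrane A2A receptors, reported as percent displacement at the stated test concentration. Nonspecific binding was defined with 20 μM 2-chloroadenosine.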
row,Displacement,Compound
1,12%,C[C@@H]1CN2C(=O)N(C)c3ncn(C)c3C2=N1

# Target: T4, Adenosine receptor A3 (Homo sapiens) (UniProt P0DMS8)
# T4 sequence (whole entry): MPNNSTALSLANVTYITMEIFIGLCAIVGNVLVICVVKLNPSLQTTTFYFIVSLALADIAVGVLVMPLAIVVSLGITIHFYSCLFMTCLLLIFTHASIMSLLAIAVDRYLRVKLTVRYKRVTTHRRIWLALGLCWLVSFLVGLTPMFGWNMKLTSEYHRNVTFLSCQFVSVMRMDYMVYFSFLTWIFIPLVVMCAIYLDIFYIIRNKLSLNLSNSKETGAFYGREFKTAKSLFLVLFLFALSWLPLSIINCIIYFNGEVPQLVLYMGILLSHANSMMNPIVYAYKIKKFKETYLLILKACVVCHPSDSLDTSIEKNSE
# Experiment: Percent displacement against human recombinant Adenosine A3 receptor expressed in HEK293 cells by displacing [125I]AB-MECA at 100 uM
# Assay type: cell-based
# Conditions: not given
row,Displacement,Compound
1,28%,CCC1CN2C(=O)N(C)c3ncn(C)c3C2=N1 (stereo not drawn)

# Target: Adenosine receptor A2a (Rattus norvegicus, UniProt P30543)
# Sequence (P30543 whole entry): as the sequence (P30543 whole entry) above
# Experiment: Binding affinity to the adenosine A2A receptor by displacement of [3H]CGS-21680 in rat brain striatal membrane
# Assay type: cell membranes
# Conditions: not given
row,Ki,Compound
1,16.2 µM,CCC1CN2C(=O)N(C)c3ncn(C)c3C2=N1 (stereo not drawn)
2,0.83 µM,Cn1c(=O)c2[nH]c(-c3ccccc3)nc2n(C)c1=O [8-PHENYL THEOPHYLLINE]
3,10.9 µM,CC[C@H]1CN2C(=O)N(C)c3ncn(C)c3C2=N1
4,3.33 µM,CC[C@H]1CN2C(=O)N(C)c3[nH]c(-c4ccccc4)nc3C2=N1
5,40.9 µM,Cn1cnc2c1C1=NCCN1C(=O)N2
6,64.6 µM,CC1CN=C2c3c(ncn3C)N(C)C(=O)N21 (stereo not drawn)
7,36.3 µM,CC[C@@H]1CN2C(=O)N(C)c3nc(-c4ccccc4)n(C)c3C2=N1
8,2.1 µM,CC[C@@H]1CN2C(=O)N(C)c3nc(-c4ccccc4)[nH]c3C2=N1
9,3.1 µM,CCC1CN2C(=O)N(C)c3[nH]c(-c4ccccc4)nc3C2=N1 (stereo not drawn)

# System: not listed separately
# Experiment: Water solubility of the compound
# Assay type: ADME
# Conditions: read-out: S
row,solubility,Compound
1,2.8 µM,Cn1c(=O)c2c(nc(/C=C/c3ccccc3)n2C)n(C)c1=O
2,0.22 µM,Cn1c(=O)c2nc(/C=C/c3ccccc3)[nH]c2n(C)c1=O
3,487 µM,Cn1c(=O)c2c(nc(-c3ccccc3)n2C)n(C)c1=O

row,Compound,solubility
1,Cn1c(=O)c2[nH]cnc2n(C)c1=O.O [THEOPHYLLINE],44400 µM

# Target: Adenosine receptor A2a (Rattus norvegicus) (UniProt P30543)
# Experiment: Inhibition against A2A-Adenosine Receptor of rat PC12 cell membranes (functional antagonist activity)
# Assay type: cell-based
# Conditions: PC-12
row,Kb,Compound
1,5.7 µM,Cn1c(=O)[nH]c2nc(-c3ccccc3)n(C)c2c1=O
2,4.3 µM,CC[C@H]1CN2C(=O)N(C)c3[nH]c(-c4ccccc4)nc3C2=N1
3,2.5 µM,CC[C@@H]1CN2C(=O)N(C)c3nc(-c4ccccc4)[nH]c3C2=N1

# Target: Adenosine receptor A2a (Rattus norvegicus) (UniProt P30543)
# Experiment: Percent displacement of [3H]CGS-21680 from Adenosine A2A receptor of rat brain striatal membrane at 30 uM
# Conditions: not given
# Summary of the method: as §2
row,Displacement,Compound
1,46%,C[C@H]1CN2C(=O)N(C)c3ncn(C)c3C2=N1

# Target: T3, Adenosine receptor A1 (Rattus norvegicus)
# Experiment: Percent displacement of [3H]CHA from Adenosine A1 receptor of rat brain cortical membrane at 250 uM
# Conditions: not given
# Summary of the method: as §1
row,Displacement,Compound
1,46%,CCC1CN2C(=O)N(C)c3ncn(C)c3C2=N1 (stereo not drawn)
2,50%,CC[C@H]1CN2C(=O)N(C)c3ncn(C)c3C2=N1

# Target: T3, Adenosine receptor A1 (Rattus norvegicus)
# Experiment: Inhibition against Adenosine A1 receptor of rat fat cell membranes (functional antagonist activity)
# Conditions: not given
row,Kb,Compound
1,0.32 µM,Cn1c(=O)[nH]c2nc(-c3ccccc3)n(C)c2c1=O
2,0.063 µM,CC[C@H]1CN2C(=O)N(C)c3[nH]c(-c4ccccc4)nc3C2=N1
3,0.43 µM,CC[C@@H]1CN2C(=O)N(C)c3nc(-c4ccccc4)[nH]c3C2=N1

# Target: T3, Adenosine receptor A1 (Rattus norvegicus)
# Experiment: Percent displacement of [3H]CHA from Adenosine A1 receptor of rat brain cortical membrane at 3 uM
# Conditions: not given
# Summary of the method: as §1
row,Displacement,Compound
1,14%,C[C@@H]1CN2C(=O)N(C)c3ncn(C)c3C2=N1
